Measured values pooled from the literature.
Protocols differ between the studies behind these lines.
Target: Serine/threonine-protein kinase/endoribonuclease IRE1 (ERN1, Homo sapiens, UniProt O75460)

N[C@@H]1CCN(c2nccc(-c3cnn4ncccc34)n2)C1  remaining binding (binding; 1 µM): 100%
CCOCCn1cc(C(=O)Nc2ccc(-n3nc(-c4cccnc4)cc3C(F)(F)F)cn2)ccc1=O  remaining binding (cell-free assay; competition with immobilised ligand; 1 µM): 87%
O=C(c1ccc(Nc2nccc(-c3cc4ccccc4s3)n2)cc1)N1CCC(N2CCCC2)CC1  remaining binding (binding; competition with immobilised ligand; 1 µM): 41%
COc1cnc(Nc2cccc(S(N)(=O)=O)c2)nc1N1CCN(c2ccccc2)CC1  remaining binding (binding; competition with immobilised ligand; 1 µM): 73%
O=C(NCc1ncc(C(F)(F)F)cc1Cl)c1ccc2c(c1)C1(CCS(=O)(=O)CC1)[C@@H](C1CC1)N2S(=O)(=O)c1ccc(F)cc1  remaining binding (cell-free assay; competition with immobilised ligand; 1 µM): 65%
O=C(NCCCN1CCOCC1)c1ccc(Nc2ncc(Cl)c(-c3ccc(Cl)s3)n2)cc1  remaining binding (binding; competition with immobilised ligand; 1 µM): 27%
CN(c1nccc(-c2cnn3ncccc23)n1)C1CC1  remaining binding (binding; 1 µM): 100%
O=C(O)[C@@H]1[C@@H](Cn2nnc3ccccc3c2=O)CC[C@H]1C(=O)c1ccc(OCCC2CCOCC2)cc1  remaining binding (cell-free assay; competition with immobilised ligand; 1 µM): 88%
C[C@@H]1CCN(c2nccc(-c3cnn4ncccc34)n2)C1  remaining binding (binding; 1 µM): 100%
FC(F)(F)Oc1cccc(-c2cnc3ccc(-c4ccncc4)nn23)c1  remaining binding (cell-free assay; competition with immobilised ligand; 5 µM): 79%
O=C(c1ccc(Nc2ncc(Cl)c(-c3ccc(Cl)s3)n2)cc1)N1CCC(N2CCCC2)CC1  remaining binding (binding; competition with immobilised ligand; 1 µM): 35%
CNC(=O)[C@@H]1CC[C@@H](n2c(-c3ccc4cnccc4c3)nc3ccc(C(=O)NCc4cccc(C(N)=O)c4)cc32)C1  remaining binding (binding; competition with immobilised ligand; 1 µM): 97%
CN(C)c1nccc(-c2cnc3ncccn23)n1  remaining binding (binding; 1 µM): 60%
CS(=O)(=O)N1CCCC(NC(=O)[C@H](CCC2CCCCC2)NC(=O)c2ccc(CNc3ncnc4c3nnn4-c3ccccc3)cc2)C1 (stereo partly drawn)  remaining binding (cell-free assay; competition with immobilised ligand; 0.1 µM): 100%
C[C@@H](c1ccc(-n2cnc3c(N)ncnc32)cc1)N1CCc2nn(C)c(Cc3ccccc3)c2C1=O  remaining binding (binding; competition with immobilised ligand; 0.1 µM): 72%
O=C(Nc1c[nH]nc1C(=O)NC1CCNCC1)c1cc(F)cc(F)c1  remaining binding (binding; competition with immobilised ligand; 1 µM): 86%
CN(CCCC(F)(F)F)c1nccc(-c2cnn3ncccc23)n1  remaining binding (binding; 1 µM): 97%
CN1CCN(c2cnc3c(C4CCN(C(=O)c5ccc(OC(F)(F)F)cc5N)CC4)ncnc3c2)CC1  remaining binding (cell-free assay; competition with immobilised ligand; 1 µM): 99%
C=CC(=O)N1CCC(C(=O)NCC(=O)N2CCN(c3nc(-c4cnc(N)nc4C(F)F)nc(N4CCOCC4)n3)CC2)CC1  remaining binding (binding; competition with immobilised ligand; 1 µM): 100%
Cc1cnn2ncc(-c3ccnc(N(C)C)n3)c2c1  remaining binding (binding; 1 µM): 100%
CCCCN(CCCC)C(=O)CN1C[C@@H](c2cc(OC)c3c(c2)OCO3)[C@H](C(=O)O)[C@H]1CC(C)(C)CCC  remaining binding (cell-free assay; competition with immobilised ligand; 1 µM): 100%
